# What was measured:
# [1] = target: T1, human recombinant GIVA cPLA2 (Homo sapiens, UniProt P47712); format: biochemical
# T1 sequence (P47712 1-749): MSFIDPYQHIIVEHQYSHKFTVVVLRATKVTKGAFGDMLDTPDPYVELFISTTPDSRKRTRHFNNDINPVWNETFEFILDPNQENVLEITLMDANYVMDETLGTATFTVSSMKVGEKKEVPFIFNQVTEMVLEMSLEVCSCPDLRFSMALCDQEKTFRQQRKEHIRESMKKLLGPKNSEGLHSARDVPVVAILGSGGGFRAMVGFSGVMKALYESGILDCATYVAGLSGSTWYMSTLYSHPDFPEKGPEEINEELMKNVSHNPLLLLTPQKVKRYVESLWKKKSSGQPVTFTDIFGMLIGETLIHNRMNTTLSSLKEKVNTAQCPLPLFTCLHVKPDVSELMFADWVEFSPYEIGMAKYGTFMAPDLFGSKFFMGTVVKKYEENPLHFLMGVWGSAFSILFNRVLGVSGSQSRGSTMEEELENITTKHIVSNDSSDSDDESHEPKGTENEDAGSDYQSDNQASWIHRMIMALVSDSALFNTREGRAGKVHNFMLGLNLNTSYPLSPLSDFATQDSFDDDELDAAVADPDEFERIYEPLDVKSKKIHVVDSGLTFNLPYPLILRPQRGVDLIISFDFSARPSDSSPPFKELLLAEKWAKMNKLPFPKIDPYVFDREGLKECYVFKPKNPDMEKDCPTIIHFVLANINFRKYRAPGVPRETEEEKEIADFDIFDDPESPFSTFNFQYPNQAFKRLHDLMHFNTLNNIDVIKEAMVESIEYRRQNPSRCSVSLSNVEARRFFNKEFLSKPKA
# plasma stability study = format: in vitro ADME; settings: 37 °C, 1 mg/mL
# Summary of the method: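 Test compound added to preheated human plasma (37 °C) at a final 1 mg/mL. Aliquots taken at 0, 15, 30 and 60 min, quenched with acetonitrile, vortexed and centrifuged 5 min. Supernatants analysed by LC-HRMS/MS (negative ESI, C18 column, acetonitrile/isopropanol–water gradient with 0.01% formic acid). Each sample run in triplicate. Percent remaining relative to initial concentration plotted against time.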
Compound,inhibition of GIVA cPLA2 (in words) [1],parent compound in human plasma after 30 min (plasma stability study),further results
5-((6-(4-Butoxyphenyl)hexanoyl)oxy)pentanoic Acid [Compound 27b],no inhibition,,
5-((6-(4-Butoxyphenyl)-2-fluorohexanoyl)oxy)pentanoic Acid [Compound 27a],abolished the inhibitory potency,,"percent parent compound remaining after 1 h (plasma stability study; human plasma, 1 h): ~100%"
"CCCCOc1ccc(CCCCC(=O)C(=O)O)cc1 [Compound 29, 6-(4-Butoxyphenyl)-2-oxohexanoic Acid]",very weak inhibition,,
"CCCCCCOc1ccc(CCCCC(=O)C(=O)OCCCCC(=O)O)cc1 [Compound 25b, 5-((6-(4-(Hexyloxy)phenyl)-2-oxohexanoyl)oxy)pentanoic Acid]",,not detectable,selectivity for GIVA cPLA2 over GVIA iPLA2 [1]: at least 500 fold; times more potent than 6 against GIVA cPLA2 [1]: 4 times
"CCCCOc1ccc(CCCCC(=O)C(=O)OCCCCC(=O)O)cc1 [Compound 25a, 5-((6-(4-Butoxyphenyl)-2-oxohexanoyl)oxy)pentanoic Acid]",,not detectable,times less potent than 25b against GIVA cPLA2 [1]: 3 times

# From PMC6120731 (ACS Omega, 2018)
